From ChEMBL document CHEMBL4673343, “Lythrum salicaria Ellagitannins Stimulate IPEC-J2 Cells Monolayer Formation and Inhibit Enteropathogenic Escherichia coli Growth and Adhesion” (J Nat Prod, 2020)
Converted amounts (≈) assume the structure as drawn. The source made the active and inactive calls. No cut-off for these calls is given here.

Legend:
[1] = system: IPEC-J2; experiment: Induction of porcine IPEC-J2 cells monolayer development assessed as increase in transepithelial electrical resistance at 20 uM after 6 days by voltammetric method; type: functional, cell-based; settings: Sus scrofa domesticus, time 6.0 day
How it was run: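 IPEC-J2 cells were seeded at 5 × 10^5/insert (0.4 μm PET) and cultured until TEER exceeded 1 kΩ cm2 (day 7). Apical medium was then replaced with 20 μM compound or PBS and renewed at day 10, with basolateral medium changed in parallel. TEER was read with an EVOM2 chopstick electrode at days 10 and 13. Mann–Whitney test versus PBS.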

[2] = system: Escherichia coli; experiment: Growth inhibition of Escherichia coli 0147:K89:K88 assessed as lag time at 10 uM measured every 5 mins for 24 hrs by turbidometric analysis (reference value: 300 min); type: functional; settings: time hrs <=24
How it was run: (§1)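 Strains were revived from cryostocks and passaged twice daily in BHI with shaking at 37 °C over 2 days. Double-strength BHI plus diluted test stock (compounds in DMSO, 0.22 μm filtered), inoculum at final 10^4 CFU/mL, film-sealed for anaerobic conditions, 37 °C in plate reader. OD690 was read every 5 min for 24 h; lag time came from the lag-exponential method. Three independent experiments were run, each in triplicate.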

[3] = system: Escherichia coli; experiment: Growth inhibition of Escherichia coli DSM 2840 assessed as lag time at 50 uM measured every 5 mins for 24 hrs by turbidometric analysis (reference value: 312 min); type: functional; settings: time hrs <=24; how it was run: as §1
[4] = system: Escherichia coli; experiment: Antibacterial activity against heat labile toxin gene positive Escherichia coli; type: functional
[5] = system: Escherichia coli; experiment: Antibacterial activity against Shiga-like toxin positive Escherichia coli; type: functional
[6] = system: Escherichia coli; experiment: Growth inhibition of Escherichia coli 0147:K89:K88 infected in porcine IPEC-J2 cells assessed as inhibition of EPEC adhesion 100 uM preincubated for 24 hrs followed by compound wash subsequently infected with bacteria by CFDA-SE staining based flow cytometric analysis; type: functional; settings: 0147:K89:K88, IPEC-J2, in Sus scrofa
How it was run: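 IPEC-J2 cells were seeded at 10^5/well and grown 7 days. On day 8 they were treated 24 h, then washed twice with warm PBS and given antibiotic-free medium. Infection used CFDA-SE-labelled (1 mM, 120 min, 37 °C) O147:K89:K88 at MOI 100 for 45 min, followed by three PBS washes and trypsinization. Flow cytometry measured MFI over 10 000 events. Mean ± SD of three experiments in triplicate; Dunnett's test versus PBS.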

[7] = system: Escherichia coli; experiment: Growth inhibition of Escherichia coli 0147:K89:K88 assessed as lag time at 100 uM measured every 5 mins for 24 hrs by turbidometric analysis (reference value: 300 min); type: functional; settings: time hrs <=24; how it was run: as §1
[8] = system: Escherichia coli; experiment: Growth inhibition of Escherichia coli DSM 2840 assessed as doubling time at 50 uM measured every 5 mins for 24 hrs by turbidometric analysis (reference value: 31.6 +/- 0.8 min); type: functional; settings: time hrs <=24; how it was run: as §1
[9] = system: Escherichia coli; experiment: Growth inhibition of Escherichia coli 0147:K89:K88 assessed as lag time at 5 uM measured every 5 mins for 24 hrs by turbidometric analysis (reference value: 300 min); type: functional; settings: time hrs <=24; how it was run: as §1
[10] = system: Escherichia coli; experiment: Growth inhibition of Escherichia coli 0147:K89:K88 assessed as lag time at 200 uM measured every 5 mins for 24 hrs by turbidometric analysis (reference value: 300 min); type: functional; settings: time hrs <=24; how it was run: as §1
[11] = system: Escherichia coli; experiment: Growth inhibition of Escherichia coli 0147:K89:K88 measured every 5 mins for 24 hrs by turbidometric analysis; type: functional; settings: time hrs <=24; how it was run: as §1
[12] = system: Escherichia coli; experiment: Growth inhibition of Escherichia coli 0147:K89:K88 assessed as lag time at 20 uM measured every 5 mins for 24 hrs by turbidometric analysis (reference value: 300 min); type: functional; settings: time hrs <=24; how it was run: as §1
[13] = system: Escherichia coli; experiment: Growth inhibition of Escherichia coli DSM 2840 assessed as doubling time at 100 uM measured every 5 mins for 24 hrs by turbidometric analysis (reference value: 31.6 +/- 0.8 min); type: functional; settings: time hrs <=24; how it was run: as §1
[14] = system: Escherichia coli; experiment: Growth inhibition of Escherichia coli DSM 2840 assessed as lag time at 500 uM measured every 5 mins for 24 hrs by turbidometric analysis (reference value: 312 min); type: functional; settings: time hrs <=24; how it was run: as §1
[15] = system: Escherichia coli; experiment: Antibacterial activity against invasive E gene positive Escherichia coli; type: functional
[16] = system: Escherichia coli; experiment: Growth inhibition of Escherichia coli 0147:K89:K88 assessed as doubling time at 500 uM measured every 5 mins for 24 hrs by turbidometric analysis (reference value: 34.1 +/- 0.5 min); type: functional; settings: time hrs <=24; how it was run: as §1
[17] = system: Escherichia coli; experiment: Growth inhibition of Escherichia coli 0147:K89:K88 assessed as doubling time at 200 uM measured every 5 mins for 24 hrs by turbidometric analysis (reference value: 34.1 +/- 0.5 min); type: functional; settings: time hrs <=24; how it was run: as §1
[18] = system: Escherichia coli; experiment: Growth inhibition of Escherichia coli 0147:K89:K88 assessed as doubling time at 100 uM measured every 5 mins for 24 hrs by turbidometric analysis (reference value: 34.1 +/- 0.5 min); type: functional; settings: time hrs <=24; how it was run: as §1
[19] = system: Escherichia coli; experiment: Growth inhibition of Escherichia coli 0147:K89:K88 assessed as doubling time at 5 uM measured every 5 mins for 24 hrs by turbidometric analysis (reference value: 34.1 +/- 0.5 min); type: functional; settings: time hrs <=24; how it was run: as §1
[20] = system: Escherichia coli; experiment: Growth inhibition of Escherichia coli 0147:K89:K88 assessed as lag time at 50 uM measured every 5 mins for 24 hrs by turbidometric analysis (reference value: 300 min); type: functional; settings: time hrs <=24; how it was run: as §1
[21] = system: Escherichia coli; experiment: Growth inhibition of Escherichia coli 0147:K89:K88 assessed as doubling time at 50 uM measured every 5 mins for 24 hrs by turbidometric analysis (reference value: 34.1 +/- 0.5 min); type: functional; settings: time hrs <=24; how it was run: as §1
[22] = system: Escherichia coli; experiment: Growth inhibition of Escherichia coli 0147:K89:K88 assessed as lag time at 500 uM measured every 5 mins for 24 hrs by turbidometric analysis (reference value: 300 min); type: functional; settings: time hrs <=24; how it was run: as §1
[23] = system: Escherichia coli; experiment: Antibacterial activity against heat stable toxin gene positive Escherichia coli; type: functional
[24] = system: Escherichia coli; experiment: Antibacterial activity against Escherichia coli; type: functional
How it was run: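 Strains: enteropathogenic E. coli O147:K89:K88 (Abbotstown) and non-fimbriated DSM 2840. Both were subcultured in BHI with shaking at 37 °C for 2 days, then inoculated at 10^4 CFU/mL final in BHI microplates. Extract stock was in water and pure compounds in DMSO, tested at 20–2000 μg/mL (extract), with ciprofloxacin as positive control. Plates were sealed for anaerobic conditions at 37 °C, and OD690 was read every 5 min for 24 h. MIC-level wells were plated on BHI agar (48 h). Three independent experiments were run in triplicate.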

[25] = system: Escherichia coli; experiment: Growth inhibition of Escherichia coli DSM 2840 assessed as doubling time at 10 uM measured every 5 mins for 24 hrs by turbidometric analysis (reference value: 31.6 +/- 0.8 min); type: functional; settings: time hrs <=24; how it was run: as §1
[26] = system: Escherichia coli; experiment: Growth inhibition of Escherichia coli DSM 2840 assessed as doubling time at 200 uM measured every 5 mins for 24 hrs by turbidometric analysis (reference value: 31.6 +/- 0.8 min); type: functional; settings: time hrs <=24; how it was run: as §1
[27] = system: Escherichia coli; experiment: Growth inhibition of Escherichia coli DSM 2840 assessed as lag time at 200 uM measured every 5 mins for 24 hrs by turbidometric analysis (reference value: 312 min); type: functional; settings: time hrs <=24; how it was run: as §1
[28] = system: Escherichia coli; experiment: Growth inhibition of Escherichia coli DSM 2840 assessed as lag time at 10 uM measured every 5 mins for 24 hrs by turbidometric analysis (reference value: 312 min); type: functional; settings: time hrs <=24; how it was run: as §1
[29] = system: Escherichia coli; experiment: Growth inhibition of Escherichia coli DSM 2840 assessed as lag time at 20 uM measured every 5 mins for 24 hrs by turbidometric analysis (reference value: 312 min); type: functional; settings: time hrs <=24; how it was run: as §1
[30] = system: Escherichia coli; experiment: Growth inhibition of Escherichia coli DSM 2840 assessed as doubling time at 5 uM measured every 5 mins for <=24 hrs by turbidometric analysis (reference value: 31.6 +/- 0.8 min); type: functional; settings: time hrs <=24; how it was run: as §1
[31] = system: Escherichia coli; experiment: Antibacterial activity against Escherichia coli ATCC 25922; type: functional
[32] = system: Escherichia coli; experiment: Growth inhibition of Escherichia coli DSM 2840 assessed as doubling time at 500 uM measured every 5 mins for 24 hrs by turbidometric analysis (reference value: 31.6 +/- 0.8 min); type: functional; settings: time hrs <=24; how it was run: as §1
[33] = system: Escherichia coli; experiment: Growth inhibition of Escherichia coli DSM 2840 assessed as doubling time at 20 uM measured every 5 mins for 24 hrs by turbidometric analysis (reference value: 31.6 +/- 0.8 min); type: functional; settings: time hrs <=24; how it was run: as §1
[34] = system: Escherichia coli; experiment: Antibacterial activity against Escherichia coli by two-fold serial dilution method; type: functional
[35] = system: Escherichia coli; experiment: Growth inhibition of Escherichia coli 0147:K89:K88 assessed as doubling time at 10 uM measured every 5 mins for 24 hrs by turbidometric analysis (reference value: 34.1 +/- 0.5 min); type: functional; settings: time hrs <=24; how it was run: as §1
[36] = system: Escherichia coli; experiment: Growth inhibition of Escherichia coli DSM 2840 assessed as lag time at 100 uM measured every 5 mins for 24 hrs by turbidometric analysis (reference value: 312 min); type: functional; settings: time hrs <=24; how it was run: as §1
[37] = system: Escherichia coli; experiment: Growth inhibition of Escherichia coli DSM 2840 assessed as lag time at 5 uM measured every 5 mins for 24 hrs by turbidometric analysis (reference value: 312 min); type: functional; settings: time hrs <=24; how it was run: as §1
[38] = system: Escherichia coli; experiment: Antibacterial activity against Escherichia coli IFO 3972; type: functional
[39] = system: Escherichia coli; experiment: Growth inhibition of Escherichia coli 0147:K89:K88 assessed as doubling time at 20 uM measured every 5 mins for 24 hrs by turbidometric analysis (reference value: 34.1 +/- 0.5 min); type: functional; settings: time hrs <=24; how it was run: as §1
[40] = system: IPEC-J2; experiment: Induction of claudin-4 protein expression in porcine IPEC-J2 cells at 20 uM after 6 days by Western blot analysis; type: functional, cell-based; settings: Sus scrofa domesticus, time 6.0 day
How it was run: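 Inserts were treated apically with 20 μM from day 7, with medium renewed at day 10. At day 13 cells were lysed and protein equalized by BCA, then run on SDS–PAGE and transferred to nitrocellulose. Blots were probed with mouse anti-claudin 4 and an HRP secondary and detected by ECL. Band intensity was normalized to β-actin and expressed as fold over PBS control.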

## O=C1OC[C@H]2OC(=O)c3cc(O)c(O)c(O)c3-c3c(O)c(O)c(O)c4c3C(=O)O[C@H]([C@H]3OC(=O)c5c-4c(O)c(O)c(O)c5[C@@H]3O)[C@@H]2OC(=O)c2cc(O)c(O)c(O)c2-c2c1cc(O)c(O)c2O
[1]
  Activity: Active

## O=C1OC[C@H]2OC(=O)c3cc(O)c(O)c(O)c3-c3c(O)c(O)c(O)c4c3C(=O)O[C@H]([C@H]3OC(=O)c5c-4c(O)c(O)c(O)c5[C@H]3O)[C@@H]2OC(=O)c2cc(O)c(O)c(O)c2-c2c1cc(O)c(O)c2O [CASTALAGIN]
[2]
  Time: 310 min
[3]
  Time: 422 min
[4]
  MIC: 705 µM (≈ 659 µg/mL)
[5]
  MIC: 705 µM (≈ 659 µg/mL)
[6]
  inhibition at 100 µM: 37.7%
[7]
  Time: 647 min
[8]
  Time: 43 min
[9]
  Time: 317 min
[10]
  Time: 722 min
[11]
  MIC: 500 µM (≈ 467 µg/mL)
[12]
  Time: 380 min
[13]
  Time: 42.9 min
[14]
  Time: >1440 min
[15]
  MIC: 705 µM (≈ 659 µg/mL)
[16]
  Time: >1440 min
[17]
  Time: 35.9 min
[18]
  Time: 36.6 min
[19]
  Time: 36.8 min
[20]
  Time: 502 min
[21]
  Time: 45.3 min
[22]
  Time: >1440 min
[23]
  MIC: 705 µM (≈ 659 µg/mL)
[24]
  MIC: 705 µM (≈ 659 µg/mL)
[25]
  Time: 34.9 min
[26]
  Time: 56.8 min
[27]
  Time: 870 min
[28]
  Time: 320 min
[29]
  Time: 347 min
[30]
  Time: 33.4 min
[31]
  MIC: 705 µM (≈ 659 µg/mL)
[32]
  Time: >1440 min
[33]
  Time: 38.1 min
[34]
  MIC: 533 µM (≈ 498 µg/mL)
[35]
  Time: 34.3 min
[36]
  Time: 515 min
[37]
  Time: 322 min
[38]
  MIC: 705 µM (≈ 659 µg/mL)
[1]
  Activity: Active
[39]
  Time: 45.6 min

## O=C(O[C@@H]1COC(=O)c2cc(O)c(O)c(O)c2-c2c(cc(O)c(O)c2O)C(=O)O[C@H]1[C@@H]1OC(=O)c2cc(O)c(O)c(O)c2-c2c(O)c(O)c(O)c3c2C(=O)O[C@H]1[C@H]3O)c1cc(O)c(O)c(O)c1Oc1cc2c(c(O)c1O)-c1c(cc(O)c(O)c1O)C(=O)OC[C@H]1OC(=O)c3cc(O)c(O)c(O)c3-c3c(O)c(O)c(O)c4c3C(=O)O[C@H]([C@H]3OC(=O)c5c-4c(O)c(O)c(O)c5[C@@H]3O)[C@@H]1OC2=O
[40]
  Activity: Active
[1]
  Activity: Active
